# Experimental data of several laboratories.
# Lines come from different studies, so protocols differ.
# RPS6KA1 N-terminal kinase domain: Ribosomal protein S6 kinase alpha-1, N-terminal kinase domain (RPS6KA1, Homo sapiens, UniProt Q15418)
# RPS6KA1: Ribosomal protein S6 kinase alpha-1 (RPS6KA1, Homo sapiens, UniProt Q15418)
# RPS6KA1 C-terminal kinase domain: Ribosomal protein S6 kinase alpha-1, C-terminal kinase domain (RPS6KA1, Homo sapiens, UniProt Q15418)
Structure (SMILES),target,assay,conditions,measurement,value
CC(=O)c1c(NS(C)(=O)=O)c2cc(-c3ccc(Cl)cc3)c(-c3ccc(Cl)cc3Cl)nc2n(C)c1=O,RPS6KA1 N-terminal kinase domain,"cell-free assay, competition with immobilised ligand",1 µM,remaining binding,93%
COc1cc(Cl)c(C(=O)N[C@@H](CN[C@H]2CC[C@@H](N)CC2)Cc2ccc(C#N)cc2)cc1-c1ccc(CN[C@H](C)c2ccc(C)cc2)o1,RPS6KA1,"enzyme activity, inhibitor",1 µM,remaining activity,85%
N[C@@H]1CCN(c2nccc(-c3cnn4ncccc34)n2)C1,RPS6KA1 C-terminal kinase domain,"binding, competition with immobilised ligand",1 µM,remaining binding,100%
Cc1ccc(C(=O)NCc2ccsc2)cc1C#Cc1cn(C(C)C)c2ncnc(N)c12,RPS6KA1,"enzyme activity, inhibitor",1 µM,activity vs control,101%
Nc1ncnc2occ(-c3ccc(NC(=O)Nc4cc(C(F)(F)F)ccc4F)cc3)c12,RPS6KA1 C-terminal kinase domain,"cell-free assay, inhibitor",20 µM,remaining signal,20%
CC(C)(O)[C@H]1CC[C@H](Nc2ccc3ncc(-c4cccc(C(F)(F)F)c4)n3n2)CC1,RPS6KA1,"enzyme activity, inhibitor",1 µM,remaining activity,72%
CC(C)(C)c1nc(-c2cccc(NS(=O)(=O)c3c(F)cccc3F)c2F)c(-c2ccnc(N)n2)s1,RPS6KA1,"enzyme activity, inhibitor, radiometric",1 µM,remaining activity,90%
Cc1ccc(C(=O)Nc2ccc(CN3CCN(C)CC3)c(C(F)(F)F)c2)cc1C#Cc1cnc2cccnn12,RPS6KA1,"enzyme activity, inhibitor",23.5 nM,remaining activity,80%
CC(C)(O)c1cncc(-c2nc3ccc(F)cc3n2C2CC2)c1,RPS6KA1 C-terminal kinase domain,"cell-free assay, competition with immobilised ligand",1 µM,remaining binding,100%
FC(F)c1nc2ccccc2n1-c1nc(N2CCOCC2)nc(N2CCOCC2)n1,RPS6KA1,"enzyme activity, inhibitor",10 µM,remaining activity,95%
CC/C(=N\NC(=O)C(C)Nc1ccccc1)c1ccc(O)c(C)c1O (centres unmarked),RPS6KA1,"enzyme activity, inhibitor",0.1 µM,inhibition,36.6%
CC(C)c1ccc(NC(=O)c2cccs2)c(-c2nc3ccccc3[nH]c2=O)c1,RPS6KA1,"enzyme activity, inhibitor",1 µM,activity vs control,96%
C[C@H]1CCN(c2nccc(-c3cnn4ncccc34)n2)C1,RPS6KA1 C-terminal kinase domain,"binding, competition with immobilised ligand",1 µM,remaining binding,30%
c1ccc(CNc2nc(N3CCOc4ccccc43)nc3c2CCCC3)cc1,RPS6KA1 C-terminal kinase domain,"target engagement in cells, inhibitor, chemoproteomics",20 mM,inhibition,-6.9%
COc1cc2c(Nc3ccc(Br)cc3F)ncnc2cc1OCC1CCN(C)CC1,RPS6KA1,cell-free assay,0.5 µM,remaining signal,102%
COc1cc(Nc2cnc(C#N)c(O[C@H](C)CN(C)C)n2)ncc1-c1cnn(C)c1,RPS6KA1,"enzyme activity, inhibitor, radiometric",1 µM,remaining activity,4%
Cn1cncc1C1=CN(c2ncnc3[nH]cnc23)CCS1,RPS6KA1,"enzyme activity, inhibitor, radiometric",2 µM,inhibition,82%
CCOc1cc(-c2nncn2C)ccc1Nc1ncc2cc(C)nc(NCC(C)(C)C)c2n1,RPS6KA1,"enzyme activity, inhibitor, FRET",1 µM,inhibition,< 15%
N#CC1(c2ccccn2)CCN(Cc2cc(C(=O)N3CCCC3)c(=O)n3ccccc23)CC1,RPS6KA1 N-terminal kinase domain,"cell-free assay, competition with immobilised ligand",1 µM,remaining binding,100%
CN1CC(Oc2cnc(C#N)cc2-c2ccn3nc(NC(=O)C4CC4)cc3c2)C1,RPS6KA1,"enzyme activity, inhibitor",1 µM,inhibition,31%
Nc1nc(Nc2ccc(S(N)(=O)=O)cc2)nn1C(=O)c1c(F)cccc1F,RPS6KA1,cell-free assay,0.5 µM,remaining signal,42.1%
CC1CCCN1c1nccc(-c2cnn3ncccc23)n1 (centres unmarked),RPS6KA1 C-terminal kinase domain,"binding, competition with immobilised ligand",1 µM,remaining binding,77%
CC(C)(C)C(=O)c1sc(NC2CCCCC2)nc1N,RPS6KA1,"enzyme activity, inhibitor",10 µM,remaining activity,89%
CN(C)c1ncc(F)c(-c2cnn3ncccc23)n1,RPS6KA1 C-terminal kinase domain,"binding, competition with immobilised ligand",1 µM,remaining binding,100%
COc1cc2ncnc(Nc3ccc(Oc4ccccc4)cc3C)c2cc1OC,RPS6KA1,"enzyme activity, inhibitor",1 µM,inhibition,6%
CNC(=O)c1ccc(Nc2ncc(C(F)(F)F)c(NCc3nccnc3N(C)S(C)(=O)=O)n2)cc1,RPS6KA1 C-terminal kinase domain,"cell-free assay, competition with immobilised ligand",0.1 µM,remaining binding,71%
c1cnn2ncc(-c3ccnc(N4CCC45COC5)n3)c2c1,RPS6KA1 C-terminal kinase domain,"binding, competition with immobilised ligand",1 µM,remaining binding,56%
C#Cc1cccc(Nc2ncnc3cc(OCCOC)c(OCCOC)cc23)c1,RPS6KA1,cell-free assay,0.5 µM,remaining signal,97.6%
O=C(Nc1cnn(-c2csc(C(=O)NC3COC3)c2)c1)Nc1c(F)cccc1Cl,RPS6KA1,"enzyme activity, inhibitor",5 µM,remaining activity,96.3%
CCN(CC)CCNC(=O)c1c(C)[nH]c(/C=C2\C(=O)Nc3ccc(F)cc32)c1C,RPS6KA1,cell-free assay,0.5 µM,remaining signal,28%
Cc1sc(C(=O)NC2COC2)cc1-n1cc(NC(=O)Nc2c(F)cccc2Cl)cn1,RPS6KA1,"enzyme activity, inhibitor",10 µM,remaining activity,93.2%
Cc1nccc(COC(=O)N2C[C@@H]3[C@@H](CNC(=O)c4ccc5[nH]nnc5c4)[C@@H]3C2)n1,RPS6KA1 C-terminal kinase domain,"cell-free assay, competition with immobilised ligand",1 µM,remaining binding,96%
N#CCCc1ccc2c(c1)-c1[nH]c3ccc([N+](=O)[O-])cc3c1CC(=O)N2,RPS6KA1,cell-free assay,0.5 µM,remaining signal,59.9%
Nc1cnc(N2CCc3cc(S(=O)(=O)Nc4c(F)cc(Cl)cc4F)cc(N4CCCC4=O)c32)nc1,RPS6KA1 N-terminal kinase domain,"cell-free assay, competition with immobilised ligand",1 µM,remaining binding,93%
C[C@@H]1CCN(C(=O)CC#N)C[C@@H]1N(C)c1ncnc2[nH]ccc12,RPS6KA1,"cell-free assay, inhibitor",0.5 µM,remaining signal,90.9%
Cc1ccc(NC(=O)c2ccc(C)c(C(F)(F)F)c2)cc1C#Cc1nn(C2CCC(O)CC2)c2ncnc(N)c12 (centres unmarked),RPS6KA1,cell-free assay,10 µM,remaining signal,11%
CNCc1ccccc1-c1csc([C@H](C)Nc2nc(C)nc3cc(OC)c(OC)cc23)c1,RPS6KA1 C-terminal kinase domain,"cell-free assay, competition with immobilised ligand",1 µM,remaining binding,100%
Nc1nc(Nc2ccccc2)sc1C(=O)c1c(F)cccc1F,RPS6KA1,"enzyme activity, inhibitor",10 µM,remaining activity,29%
CCCOc1ccc(OC)c(F)c1C(=O)c1ccc(C(=O)N[C@@H]2CNC[C@H]2NC(=O)c2ccc3[nH]ncc3c2)cc1,RPS6KA1,"enzyme activity, inhibitor",10 µM,remaining activity,29%
CO[C@H]1CC[C@H](CNc2ccc(S(=O)(=O)NC(=O)c3ccc(N4CCN(CC5=C(c6ccc(Cl)cc6)CC(C)(C)CC5)CC4)cc3Oc3cnc4[nH]ccc4c3)cc2[N+](=O)[O-])CC1,RPS6KA1 C-terminal kinase domain,"cell-free assay, competition with immobilised ligand",1 µM,remaining binding,73%
CNC(=O)c1cc(Oc2ccc(NC(=O)Nc3ccc(Cl)c(C(F)(F)F)c3)cc2)ccn1,RPS6KA1,"enzyme activity, inhibitor",10 µM,inhibition,25%
